{
  "source": "ChEMBL document CHEMBL2346664",
  "about": "“Synthesis, characterization and in vitro anticancer evaluation of novel 1,2,4-triazolin-3-one derivatives” (2013)",
  "key": {"[1]": {"system": "PC-3", "assay": "Growth inhibition of human PC3 cells assessed as growth inhibition at 10 uM after 48 hrs by sulforhodamine B assay", "type": "functional", "details": "PC-3, 48 h, read-out: GI"}, "[2]": {"system": "MOLT-4", "assay": "Growth inhibition of human MOLT4 cells assessed as cell growth at 10 '-7 M after 48 hrs by sulforhodamine B assay", "type": "functional", "details": "MOLT-4, 48 h, read-out: Activity"}, "[3]": {"system": "M14", "assay": "Growth inhibition of human M14 cells after 48 hrs by sulforhodamine B assay", "type": "functional", "details": "M14, 48 h", "how_it_was_run": "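NCI 60-cell-line five-dose screen. Cells were plated at 5,000–40,000/well by doubling time and grown 24 h at 37 °C, 5% CO2. Time-zero plates were TCA-fixed. Drug from DMSO stock was tested at 0.01, 0.1, 1, 10 and 100 µM final for 48 h continuous exposure. Read-out was SRB at 515 nm. GI50 is the concentration giving 50% reduction in net protein increase versus untreated control.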"}, "[4]": {"system": "SK-MEL-2", "assay": "Growth inhibition of human SK-MEL-2 cells assessed as cell growth at 10 '-8 M after 48 hrs by sulforhodamine B assay", "type": "functional", "details": "SK-MEL-2, 48 h, read-out: Activity"}, "[5]": {"system": "HOP-62", "assay": "Growth inhibition of human HOP62 cells assessed as growth inhibition at 10 uM after 48 hrs by sulforhodamine B assay", "type": "functional", "details": "HOP-62, 48 h, read-out: GI"}, "[6]": {"system": "OVCAR-3", "assay": "Growth inhibition of human OVCAR3 cells assessed as growth inhibition at 10 uM after 48 hrs by sulforhodamine B assay", "type": "functional", "details": "OVCAR-3, 48 h, read-out: GI"}, "[7]": {"system": "RXF 393", "assay": "Growth inhibition of human RXF393 cells assessed as growth inhibition at 10 uM after 48 hrs by sulforhodamine B assay", "type": "functional", "details": "RXF 393, 48 h, read-out: GI"}, "[8]": {"system": "NCI-H226", "assay": "Growth inhibition of human NCI-H226 cells assessed as growth inhibition at 10 uM after 48 hrs by sulforhodamine B assay", "type": "functional", "details": "NCI-H226, 48 h, read-out: GI"}, "[9]": {"system": "A498", "assay": "Growth inhibition of human A498 cells assessed as cell growth at 10 '-8 M after 48 hrs by sulforhodamine B assay", "type": "functional", "details": "A498, 48 h, read-out: Activity", "how_it_was_run": "(§1)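 Percent growth at each of the five concentrations of the 48 h continuous-exposure NCI SRB screen. Drug stocks were in DMSO at 400× the top final concentration and diluted in medium with gentamicin. Growth was calculated as [(Ti-Tz)/(C-Tz)]×100 when Ti ≥ Tz, or [(Ti-Tz)/Tz]×100 when Ti < Tz. Tz plates were fixed at drug addition; untreated wells served as control. Absorbance was read at 515 nm.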"}, "[10]": {"system": "UO-31", "assay": "Growth inhibition of human UO31 cells assessed as cell growth at 10 '-7 M after 48 hrs by sulforhodamine B assay", "type": "functional", "details": "UO-31, 48 h, read-out: Activity"}, "[11]": {"system": "DU-145", "assay": "Growth inhibition of human DU145 cells assessed as cell growth at 10 '-5 M after 48 hrs by sulforhodamine B assay", "type": "functional", "details": "DU-145, 48 h, read-out: Activity"}, "[12]": {"system": "LOX IMVI", "assay": "Growth inhibition of human LOXIMVI cells assessed as cell growth at 10 '-7 M after 48 hrs by sulforhodamine B assay", "type": "functional", "details": "read-out: Activity"}, "[13]": {"system": "NCI-H460", "assay": "Growth inhibition of human NCI-H460 cells assessed as cell growth at 10 '-8 M after 48 hrs by sulforhodamine B assay", "type": "functional", "details": "NCI-H460, 48 h, read-out: Activity"}, "[14]": {"system": "MOLT-4", "assay": "Growth inhibition of human MOLT4 cells assessed as cell growth at 10 '-8 M after 48 hrs by sulforhodamine B assay", "type": "functional", "details": "MOLT-4, 48 h, read-out: Activity"}, "[15]": {"system": "HT-29", "assay": "Growth inhibition of human HT-29 cells assessed as growth inhibition at 10 uM after 48 hrs by sulforhodamine B assay", "type": "functional", "details": "HT-29, 48 h, read-out: GI"}, "[16]": {"system": "HL-60(TB)", "assay": "Growth inhibition of human HL-60(TB) cells assessed as growth inhibition at 10 uM after 48 hrs by sulforhodamine B assay", "type": "functional, cell-based", "how_it_was_run": "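NCI DTP single high-dose primary screen at 10^-5 M across 60 human tumour lines. Growth percent of treated cells is taken relative to untreated controls: values of 0–100 indicate growth inhibition and values below 0 indicate cytotoxicity. Both growth percent and percentage growth inhibition are reported.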"}, "[17]": {"system": "HT-29", "assay": "Growth inhibition of human HT-29 cells assessed as cell growth at 10 '-5 M after 48 hrs by sulforhodamine B assay", "type": "functional", "details": "HT-29, 48 h, read-out: Activity"}, "[18]": {"system": "HCT-116", "assay": "Growth inhibition of human HCT116 cells assessed as cell growth at 10 '-7 M after 48 hrs by sulforhodamine B assay", "type": "functional", "details": "HCT-116, 48 h, read-out: Activity"}, "[19]": {"system": "HOP-92", "assay": "Growth inhibition of human HOP92 cells assessed as cell growth at 10 '-7 M after 48 hrs by sulforhodamine B assay", "type": "functional", "details": "HOP-92, 48 h, read-out: Activity"}, "[20]": {"system": "UO-31", "assay": "Growth inhibition of human UO31 cells assessed as growth inhibition at 10 uM after 48 hrs by sulforhodamine B assay", "type": "functional", "details": "UO-31, 48 h, read-out: GI"}, "[21]": {"system": "SK-MEL-28", "assay": "Growth inhibition of human SK-MEL-28 cells assessed as cell growth at 10 '-5 M after 48 hrs by sulforhodamine B assay", "type": "functional", "details": "SK-MEL-28, 48 h, read-out: Activity"}, "[22]": {"system": "BT-549", "assay": "Growth inhibition of human BT549 cells assessed as cell growth at 10 '-8 M after 48 hrs by sulforhodamine B assay", "type": "functional", "details": "BT-549, 48 h, read-out: Activity", "how_it_was_run": "as §1"}, "[23]": {"assay": "Growth inhibition of human NCI-ADR-RES cells assessed as cell growth at 10 '-8 M after 48 hrs by sulforhodamine B assay", "type": "functional", "details": "read-out: Activity"}, "[24]": {"system": "SK-MEL-5", "assay": "Growth inhibition of human SK-MEL-5 cells assessed as cell growth at 10 '-5 M after 48 hrs by sulforhodamine B assay", "type": "functional", "details": "SK-MEL-5, 48 h, read-out: Activity"}, "[25]": {"system": "Malme-3M", "assay": "Growth inhibition of human MALME-3M cells assessed as cell growth at 10 '-7 M after 48 hrs by sulforhodamine B assay", "type": "functional", "details": "read-out: Activity"}, "[26]": {"system": "PC-3", "assay": "Growth inhibition of human PC3 cells assessed as cell growth at 10 '-5 M after 48 hrs by sulforhodamine B assay", "type": "functional", "details": "PC-3, 48 h, read-out: Activity"}, "[27]": {"system": "SF-268", "assay": "Growth inhibition of human SF268 cells assessed as cell growth at 10 '-6 M after 48 hrs by sulforhodamine B assay", "type": "functional", "details": "SF-268, 48 h, read-out: Activity"}, "[28]": {"system": "RXF 393", "assay": "Growth inhibition of human RXF393 cells assessed as cell growth at 10 '-7 M after 48 hrs by sulforhodamine B assay", "type": "functional", "details": "RXF 393, 48 h, read-out: Activity"}, "[29]": {"system": "SW-620", "assay": "Growth inhibition of human SW620 cells after 48 hrs by sulforhodamine B assay", "type": "functional", "details": "SW-620, 48 h"}, "[30]": {"system": "SN12C", "assay": "Growth inhibition of human SN12C cells assessed as cell growth at 10 '-6 M after 48 hrs by sulforhodamine B assay", "type": "functional", "details": "read-out: Activity"}, "[31]": {"system": "A498", "assay": "Growth inhibition of human A498 cells assessed as cell growth at 10 '-6 M after 48 hrs by sulforhodamine B assay", "type": "functional", "details": "A498, 48 h, read-out: Activity", "how_it_was_run": "as §1"}, "[32]": {"details": "read-out: LD50 (the source's name)"}},
  "note": "Calls of active or inactive are those of the source. The calls are words filed in the database; no cut-off is given here.",
  "data": [
    {"compound": "Cc1cc(=O)oc2cc(OCCn3c(C)nn(-c4ccc(Cl)cc4)c3=O)ccc12", "values": [
      {"measurement": "inhibition of growth at 10 µM", "setting": "[1]", "value": 51.5, "unit": "%"},
      {"measurement": "growth at 0.1 µM", "setting": "[2]", "value": 109, "unit": "%"},
      {"measurement": "GI50", "setting": "[3]", "value": 2360, "unit": "nM"},
      {"measurement": "TGI", "setting": "[3]", "value": "> 1000", "unit": "nM"},
      {"measurement": "CC50", "setting": "[3]; [32]", "value": "> 1000", "unit": "nM"},
      {"measurement": "growth at 0.01 µM", "setting": "[4]", "value": 104, "unit": "%"},
      {"measurement": "inhibition of growth at 10 µM", "setting": "[5]", "value": 72.7, "unit": "%"},
      {"measurement": "inhibition of growth at 10 µM", "setting": "[6]", "value": 85.2, "unit": "%"},
      {"measurement": "inhibition of growth at 10 µM", "setting": "[7]", "value": 62.6, "unit": "%"},
      {"measurement": "inhibition of growth at 10 µM", "setting": "[8]", "value": 49.9, "unit": "%"},
      {"measurement": "growth at 0.01 µM", "setting": "[9]", "value": 81, "unit": "%"},
      {"measurement": "growth at 0.1 µM", "setting": "[10]", "value": 83, "unit": "%"},
      {"measurement": "growth at 10 µM", "setting": "[11]", "value": 18, "unit": "%"},
      {"measurement": "growth at 0.1 µM", "setting": "[12]", "value": 88, "unit": "%"},
      {"measurement": "growth at 0.01 µM", "setting": "[13]", "value": 104, "unit": "%"},
      {"measurement": "growth at 0.01 µM", "setting": "[14]", "value": 104, "unit": "%"},
      {"measurement": "inhibition of growth at 10 µM", "setting": "[15]", "value": 99.3, "unit": "%"},
      {"measurement": "growth inhibition (GI)", "setting": "[16]", "value": "Active"},
      {"measurement": "growth at 10 µM", "setting": "[17]", "value": 14, "unit": "%"},
      {"measurement": "growth at 0.1 µM", "setting": "[18]", "value": 98, "unit": "%"},
      {"measurement": "growth at 0.1 µM", "setting": "[19]", "value": 83, "unit": "%"},
      {"measurement": "inhibition of growth at 10 µM", "setting": "[20]", "value": 57.2, "unit": "%"},
      {"measurement": "growth at 10 µM", "setting": "[21]", "value": 33, "unit": "%"},
      {"measurement": "growth at 0.01 µM", "setting": "[22]", "value": 105, "unit": "%"},
      {"measurement": "growth at 0.01 µM", "setting": "[23]", "value": 102, "unit": "%"},
      {"measurement": "growth at 10 µM", "setting": "[24]", "value": 13, "unit": "%"},
      {"measurement": "growth at 0.1 µM", "setting": "[25]", "value": 104, "unit": "%"},
      {"measurement": "growth at 10 µM", "setting": "[26]", "value": 48, "unit": "%"},
      {"measurement": "growth at 1 µM", "setting": "[27]", "value": 87, "unit": "%"},
      {"measurement": "growth at 0.1 µM", "setting": "[28]", "value": 90, "unit": "%"},
      {"measurement": "GI50", "setting": "[29]", "value": 2200, "unit": "nM"},
      {"measurement": "TGI", "setting": "[29]", "value": "> 1000", "unit": "nM"},
      {"measurement": "CC50", "setting": "[29]; [32]", "value": "> 1000", "unit": "nM"},
      {"measurement": "growth at 1 µM", "setting": "[30]", "value": 82, "unit": "%"},
      {"measurement": "growth at 1 µM", "setting": "[31]", "value": 52, "unit": "%"}
    ]}
  ]
}
